Measurements: ChEMBL document CHEMBL3393048, “Discovery of potent cytotoxic ortho-aryl chalcones as new scaffold targeting tubulin and mitosis with affinity-based fluorescence” (J Med Chem, 2014)
pIC50: −log10 of the molar value. Calls of active or inactive are those of the source. The rule behind the calls is not given here.

Tests used:
[1] = test system: A549; assay: Antiproliferative activity against human A549 cells after 48 hrs by SRB method; assay type: functional, cell-based; details: A549, 48 h
Method in brief: (§1)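 SRB assay. Cells in DMEM high glucose with 10% FBS were seeded at 5000/well and grown 24 h; a day-0 plate was fixed at that point. Compounds were added in triplicate for 48 h. Cells were fixed with TCA at 4 °C for 1 h, stained with 0.4% SRB, and the dye was solubilized in 10 mM Tris pH 10.4. OD was read at 515 nm with day-0 OD subtracted. IC50 came from nonlinear regression of dose–response curves from at least two independent experiments.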

[2] = Antiproliferative activity against human CNE2 cells after 48 hrs by SRB method; assay type: functional, cell-based; details: CNE-2, 48 h
Method in brief: (§2)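 SRB assay. Cells in DMEM high glucose with 10% FBS were seeded at 5000/well and grown 24 h; a day-0 plate was fixed at that point. Compounds were added in triplicate for 48 h. IC50 came from nonlinear regression of dose–response curves from at least two independent experiments.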

[3] = test system: SW480; assay: Antiproliferative activity against human SW480 cells after 48 hrs by SRB method; assay type: functional, cell-based; details: SW480, 48 h; method in brief: as §2
[4] = test system: MCF7; assay: Antiproliferative activity against human MCF7 cells after 48 hrs by SRB method; assay type: functional, cell-based; details: MCF7, 48 h; method in brief: as §2
[5] = test system: HepG2; assay: Antiproliferative activity against human HepG2 cells after 48 hrs by SRB method; assay type: functional, cell-based; details: HepG2, 48 h; method in brief: as §2
[6] = test system: A2780; assay: Antiproliferative activity against human A2780 cells after 48 hrs by SRB method; assay type: functional, cell-based; details: A2780, 48 h; method in brief: as §2
[7] = test system: A2780; assay: Antiproliferative activity against taxol-resistant human A2780 cells after 48 hrs by SRB method; assay type: functional, cell-based; details: A2780, 48 h; method in brief: as §2
[8] = Antiproliferative activity against human HCT8 cells after 48 hrs by SRB method; assay type: functional, cell-based; details: HCT-8, 48 h; method in brief: as §2
[9] = Antiproliferative activity against vincristine-resistant human HCT8 cells after 48 hrs by SRB method; assay type: functional, cell-based; details: HCT-8, 48 h; method in brief: as §1
[10] = test system: A549; assay: Antiproliferative activity against cis-platinum-resistant human A549 cells after 48 hrs by SRB method; assay type: functional, cell-based; details: A549, 48 h; method in brief: as §1
[11] = test system: MCF7; assay: Antiproliferative activity against doxorubicin-resistant human MCF7 cells after 48 hrs by SRB method; assay type: functional, cell-based; details: MCF7, 48 h; method in brief: as §2
[12] = test system: A2780; assay: Drug resistance index, ratio of IC50 for taxol-resistant human A2780 cells to IC50 for human A2780 cells; assay type: functional
Method in brief: (§3)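 Drug resistance index = IC50 in the resistant line / IC50 in its parental line. […] Pairs: A549/CDDP vs A549, MCF-7/DOX vs MCF-7, A2780/TAX vs A2780, HCT-8/VCT vs HCT-8.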

[13] = Drug resistance index, ratio of IC50 for vincristine-resistant human HCT8 cells to IC50 for human HCT8 cells; assay type: functional, HCT-8; method in brief: as §3
[14] = test system: A549; assay: Drug resistance index, ratio of IC50 for cis-platinum-resistant human A549 cells to IC50 for human A549 cells; assay type: functional; method in brief: as §3
[15] = test system: MCF7; assay: Drug resistance index, ratio of IC50 for doxorubicin-resistant human MCF7 cells to IC50 for human MCF7 cells; assay type: functional; method in brief: as §3
[16] = target: T1, Tubulin (Homo sapiens) (UniProt P68371+Q9H4B7+P0DPH7+P68366+Q13509+Q71U36+P04350+Q3ZCM7+P07437+P68363+Q9BQE3+Q6PEY2+Q13885+Q9BVA1+Q9BUF5); assay: Binding affinity to tubulin (unknown origin) by fluorescence assay in presence of DTNB; assay type: protein-complex assay
[17] = test system: A549; assay: Cell cycle arrest in human A549 cells assessed as accumulation at G2/M phase at 7.81 to 250 nM after 24 hrs by Hoechst 33342 staining-based ArrayScanVTI analysis; assay type: functional
Method in brief: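 A549 cells were seeded at 5000/well, cultured overnight, then treated 24 h over a 7.81–250 concentration series. Cells were fixed in prewarmed paraformaldehyde 10 min, permeabilized with Triton X-100, and nuclei stained with Hoechst 33342. Imaging was by ArrayScan VTI high-content analysis. Phase percentage = cells within a gated fluorescence intensity / total cells counted.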

[18] = test system: A549; assay: Cell cycle arrest in human A549 cells assessed as accumulation at G2/M phase at 31.25 nM after 24 hrs by Hoechst 33342 staining-based ArrayScanVTI analysis; assay type: functional
[19] = target: Tubulin; assay: Inhibition of tubulin polymerization (unknown origin) by DAPI staining-based fluorescence microscopy; assay type: protein-complex assay, Homo sapiens
Method in brief: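 Purified tubulin (99% pure; 20 μM as supplied) mixed with compound in general tubulin buffer (80 mM PIPES pH 6.9, 2.0 mM MgCl₂, 0.5 mM EGTA) with 1 mM GTP, 20% glycerol and DAPI reporter. Polymerization tracked kinetically at 37 °C as fluorescence rise (ex 360, em 450 nm). Duplicate wells per concentration. IC50 from at least two independent experiments.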

[20] = test system: A549; assay: Induction of microtubule disruption in human A549 cells assessed as massive and dotted microtubule disorder formation at 31 nM after 24 hrs by DAPI staining-based immunofluorescence microscopy; assay type: cell-based
[21] = test system: A549; assay: Induction of microtubule disruption in human A549 cells assessed as multipolarization of spindle at 31 nM after 24 hrs by DAPI staining-based immunofluorescence microscopy; assay type: cell-based
[22] = test system: A549; assay: Induction of microtubule disruption in human A549 cells assessed as multinucleation at 31 nM after 24 hrs by DAPI staining-based immunofluorescence microscopy; assay type: cell-based
[23] = test system: A549; assay: Antimitotic activity in human A549 cells assessed as inhibition of microtubule reassembly in interphase cells at 31 nM incubated for 24 hrs followed by cold treatment for 1 hr measured after 15 mins warm up by DAPI staining-based immunofluorescence microscopy; assay type: functional, cell-based
Method in brief: (§4)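 A549 cells, 6 × 10⁴ per confocal dish, grown 24 h, then exposed 24 h (vehicle 0.5% DMSO, 37 °C). Dishes were held on ice 1 h to depolymerize microtubules, then rewarmed at 37 °C for 0, 5, 10 or 15 min. Cells were fixed in prewarmed paraformaldehyde 15 min and permeabilized with Triton X-100. […] Imaged by confocal microscopy.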

[24] = test system: A549; assay: Antimitotic activity in human A549 cells assessed as inhibition of microtubule reassembly in mitotic cells at 31 nM incubated for 24 hrs followed by cold treatment for 1 hr measured after 15 mins warm up by DAPI staining-based immunofluorescence microscopy; assay type: functional, cell-based; method in brief: as §4
[25] = test system: A549; assay: Antimitotic activity in human A549 cells assessed as disorganized mitosis at 31 nM incubated for 24 hrs followed by cold treatment for 1 hr measured after 15 mins warm up by DAPI staining-based immunofluorescence microscopy; assay type: functional, cell-based; method in brief: as §4
[26] = test system: A549; assay: Antimitotic activity in human A549 cells assessed as multipolarization of spindle at 31 nM incubated for 24 hrs followed by cold treatment for 1 hr measured after 15 mins warm up by DAPI staining-based immunofluorescence microscopy; assay type: functional, cell-based; method in brief: as §4
[27] = test system: A549; assay: Antimitotic activity in human A549 cells assessed as multinucleation at 31 nM incubated for 24 hrs followed by cold treatment for 1 hr measured after 15 mins warm up by DAPI staining-based immunofluorescence microscopy; assay type: functional, cell-based; method in brief: as §4
[28] = target: T1, Tubulin (Homo sapiens); assay: Binding affinity to tubulin (unknown origin) after 30 mins by fluorescence assay; assay type: protein-complex assay
Method in brief: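 Intrinsic fluorescence on tubulin binding. Compounds were mixed with tubulin (4 μM or 8 μM) in general tubulin buffer and incubated 30 min. Readings were excitation 430/emission 510 nm or excitation 365/emission 465 nm, with kinetic reads from mixing. ΔF = stable emission minus tubulin-only fluorescence. Optimal wavelengths were set by wavelength scanning.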

[29] = target: T1, Tubulin (Homo sapiens); assay: Displacement of (E)-3-(4-(Dimethylamino)phenyl)-1-(4'-fluoro[1,1'-biphenyl]-2-yl)prop-2-en-1-one from tubulin (unknown origin) at 2 uM by fluorescence assay; assay type: protein-complex assay
Method in brief: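 Competition assay. Tubulin (4 μM) and probe (8 μM) in general tubulin buffer at 37 °C were incubated until fluorescence plateaued (about 30 min; excitation 430, emission 510 nm). Competitors were then added at 0–80 μM and kinetics recorded at 37 °C. The stable F/F0 ratio was plotted against competitor concentration and fitted.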

[30] = test system: A549; assay: Antitumor activity against human A549 cells xenografted in BALB/c nude mouse assessed as reduction in tumor weight at 2 mg/kg, ip administered every other day for 2 weeks (reference value: 1.446 gm); assay type: functional; details: route intraperitoneal
[31] = test system: A549; assay: Antitumor activity against human A549 cells xenografted in BALB/c nude mouse assessed as reduction in tumor volume at 2 mg/kg, ip administered every other day for 2 weeks (reference value: 1806.9 mm'3); assay type: functional; details: route intraperitoneal
[32] = test system: Mus musculus; assay: Toxicity in BALB/c nude mouse xenografted with human A549 cells assessed as body weight at 2 mg/kg, ip administered every other day for 2 weeks; assay type: organism-based; parameters: dose 2 mg/kg, route intraperitoneal; details: in vivo, 336 h
Method in brief: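 Female BALB/c nude mice, 5 weeks old, given 1 × 10⁷ A549 cells subcutaneously in the right flank. At about 100 mm³ tumor volume, randomized into groups of eight. Dosed ip at 2 mg/kg every other day for 2 weeks. Controls received normal saline with 0.5% DMSO and 5% Kolliphor HS 15. Body weight monitored throughout.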

COc1ccc(/C=C/C(=O)c2ccccc2-c2cccc(F)c2)cc1O
pIC50 [1]: 7.96
pIC50 [2]: 7.77
pIC50 [3]: 8.00
pIC50 [4]: 7.19
pIC50 [5]: 8.10
pIC50 [6]: 7.89
pIC50 [7]: 6.64
pIC50 [8]: 7.80
pIC50 [9]: 7.24
pIC50 [10]: 6.74
pIC50 [11]: 8.70
Ratio IC50 [12]: 18
Ratio IC50 [13]: 3.6
Ratio IC50 [14]: 16
Ratio IC50 [15]: 0.03
Activity [16]: inactive
Activity [17]: Active
Activity [18]: Active
pIC50 [19]: 6.31
Activity [20]: Active
Activity [21]: Active
Activity [22]: Active
inhibition [23]: Active
inhibition [24]: Active
Activity [25]: Active
Activity [26]: Active
Activity [27]: Active
Activity [28]: Dose-dependent effect
Activity [29]: Active
Activity [30]: 0.641 g
Activity [31]: 965.6 mm3
Activity [32]: Non-toxic
